{"source": "ChEMBL document CHEMBL2346664", "about": "“Synthesis, characterization and in vitro anticancer evaluation of novel 1,2,4-triazolin-3-one derivatives” (2013)", "assay_type_in_all_cases": "functional", "key": {"MCF7": {"test_system": "MCF7", "test": "Growth inhibition of human MCF7 cells assessed as cell growth at 10 '-6 M after 48 hrs by sulforhodamine B assay", "conditions": "MCF7, 48 h, read-out: Activity"}, "RXF 393": {"test_system": "RXF 393", "test": "Growth inhibition of human RXF393 cells assessed as cell growth at 10 '-6 M after 48 hrs by sulforhodamine B assay", "conditions": "RXF 393, 48 h, read-out: Activity"}, "OVCAR-3": {"test_system": "OVCAR-3", "test": "Growth inhibition of human OVCAR3 cells assessed as cell growth at 10 '-6 M after 48 hrs by sulforhodamine B assay", "conditions": "OVCAR-3, 48 h, read-out: Activity"}, "SK-MEL-5": {"test_system": "SK-MEL-5", "test": "Growth inhibition of human SK-MEL-5 cells assessed as cell growth at 10 '-6 M after 48 hrs by sulforhodamine B assay", "conditions": "SK-MEL-5, 48 h, read-out: Activity"}, "LOX IMVI": {"test_system": "LOX IMVI", "test": "Growth inhibition of human LOXIMVI cells assessed as cell growth at 10 '-6 M after 48 hrs by sulforhodamine B assay", "conditions": "read-out: Activity"}, "HCT-116": {"test_system": "HCT-116", "test": "Growth inhibition of human HCT116 cells assessed as growth inhibition at 10 uM after 48 hrs by sulforhodamine B assay", "conditions": "HCT-116, 48 h, read-out: GI"}, "SF-539": {"test_system": "SF-539", "test": "Growth inhibition of human SF539 cells assessed as cell growth at 10 '-6 M after 48 hrs by sulforhodamine B assay", "conditions": "SF-539, 48 h, read-out: Activity"}, "ACHN [1]": {"test_system": "ACHN", "test": "Growth inhibition of human ACHN cells assessed as cell growth at 10 '-7 M after 48 hrs by sulforhodamine B assay", "conditions": "read-out: Activity", "outline": "(§1)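 Percent growth at each of the five concentrations of the 48 h continuous-exposure NCI SRB screen. Drug stocks were in DMSO at 400× the top final concentration and diluted in medium with gentamicin. Growth was calculated as [(Ti-Tz)/(C-Tz)]×100 when Ti ≥ Tz, or [(Ti-Tz)/Tz]×100 when Ti < Tz. Tz plates were fixed at drug addition; untreated wells served as control. Absorbance was read at 515 nm.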"}, "UACC-257": {"test_system": "UACC-257", "test": "Growth inhibition of human UACC257 cells assessed as cell growth at 10 '-7 M after 48 hrs by sulforhodamine B assay", "conditions": "UACC-257, 48 h, read-out: Activity"}, "SNB-75": {"test_system": "SNB-75", "test": "Growth inhibition of human SNB75 cells assessed as cell growth at 10 '-7 M after 48 hrs by sulforhodamine B assay", "conditions": "SNB-75, 48 h, read-out: Activity"}, "OVCAR-5": {"test_system": "OVCAR-5", "test": "Growth inhibition of human OVCAR5 cells assessed as cell growth at 10 '-4 M after 48 hrs by sulforhodamine B assay", "conditions": "OVCAR-5, 48 h, read-out: Activity"}, "SK-MEL-28": {"test_system": "SK-MEL-28", "test": "Growth inhibition of human SK-MEL-28 cells assessed as cell growth at 10 '-4 M after 48 hrs by sulforhodamine B assay", "conditions": "SK-MEL-28, 48 h, read-out: Activity"}, "RPMI-8226": {"test_system": "RPMI-8226", "test": "Growth inhibition of human RPMI8226 cells assessed as cell growth at 10 '-8 M after 48 hrs by sulforhodamine B assay", "conditions": "RPMI-8226, 48 h, read-out: Activity"}, "HL-60(TB)": {"test_system": "HL-60(TB)", "test": "Growth inhibition of human HL-60(TB) cells assessed as cell growth at 10 '-8 M after 48 hrs by sulforhodamine B assay", "conditions": "HL-60, 48 h, read-out: Activity", "outline": "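Five-dose NCI protocol with final concentrations of 0.01–100 µM and drug diluted from a DMSO stock (400× the top concentration) in medium with gentamicin. Cells were pre-incubated 24 h, then exposed 48 h at 37 °C. Suspension cells were fixed with 16% final TCA, SRB-stained and read at 515 nm. Percentage growth at each level was [(Ti−Tz)/(C−Tz)]×100, or [(Ti−Tz)/Tz]×100 when Ti < Tz.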"}, "DU-145": {"test_system": "DU-145", "test": "Growth inhibition of human DU145 cells after 48 hrs by sulforhodamine B assay", "conditions": "DU-145, 48 h", "outline": "(§2)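 NCI 60-cell-line five-dose screen. Cells were plated at 5,000–40,000/well by doubling time and grown 24 h at 37 °C, 5% CO2. Time-zero plates were TCA-fixed. Drug from DMSO stock was tested at 0.01, 0.1, 1, 10 and 100 µM final for 48 h continuous exposure. Read-out was SRB at 515 nm. GI50 is the concentration giving 50% reduction in net protein increase versus untreated control.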"}, "CAKI-1": {"test_system": "CAKI-1", "test": "Growth inhibition of human CAKI-1 cells after 48 hrs by sulforhodamine B assay", "conditions": "CAKI-1, 48 h", "outline": "(§3)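 NCI 60-cell-line five-dose screen at 0.01, 0.1, 1, 10 and 100 µM final. Cells were plated at 5,000–40,000/well and grown 24 h at 37 °C, 5% CO2, then exposed to drug continuously for 48 h. Adherent cells were fixed with cold TCA (10% final) and stained with SRB; absorbance read at 515 nm. GI50 is the concentration where [(Ti-Tz)/(C-Tz)]×100 = 50, with Tz plates fixed at drug addition.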"}, "ACHN [2]": {"test_system": "ACHN", "test": "Growth inhibition of human ACHN cells after 48 hrs by sulforhodamine B assay", "outline": "as §3"}, "SK-OV-3": {"test_system": "SK-OV-3", "test": "Growth inhibition of human SKOV3 cells after 48 hrs by sulforhodamine B assay", "conditions": "SK-OV-3, 48 h"}, "IGROV-1": {"test_system": "IGROV-1", "test": "Growth inhibition of human IGROV1 cells assessed as cell growth at 10 uM after 48 hrs by sulforhodamine B assay", "conditions": "IGROV-1, 48 h, read-out: Activity"}, "OVCAR-4": {"test_system": "OVCAR-4", "test": "Growth inhibition of human OVCAR4 cells after 48 hrs by sulforhodamine B assay", "conditions": "OVCAR-4, 48 h", "outline": "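NCI 60-cell-line five-dose screen over 0.01, 0.1, 1, 10 and 100 µM, with 48 h continuous exposure at 37 °C and 5% CO2 after 24 h pre-incubation (5,000–40,000 cells/well). Cells were TCA-fixed (10% final for adherent, 16% for suspension), stained with SRB and read at 515 nm. GI50 was solved from [(Ti−Tz)/(C−Tz)]×100 = 50 against time-zero plates.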"}, "HOP-92": {"test_system": "HOP-92", "test": "Growth inhibition of human HOP92 cells after 48 hrs by sulforhodamine B assay", "conditions": "HOP-92, 48 h", "outline": "as §2"}, "ACHN [3]": {"test_system": "ACHN", "test": "Growth inhibition of human ACHN cells assessed as cell growth at 10 '-8 M after 48 hrs by sulforhodamine B assay", "conditions": "read-out: Activity", "outline": "as §1"}, "SK-MEL-2": {"test_system": "SK-MEL-2", "test": "Growth inhibition of human SK-MEL-2 cells assessed as cell growth at 10 '-5 M after 48 hrs by sulforhodamine B assay", "conditions": "SK-MEL-2, 48 h, read-out: Activity"}, "SF-268": {"test_system": "SF-268", "test": "Growth inhibition of human SF268 cells assessed as cell growth at 10 '-8 M after 48 hrs by sulforhodamine B assay", "conditions": "SF-268, 48 h, read-out: Activity"}, "[4]": {"conditions": "read-out: LD50 (the source's name)"}}, "data": [{"smiles": "Cc1cc(=O)oc2cc(OCCn3c(C)nn(-c4ccc(Cl)cc4)c3=O)ccc12", "values": [{"measurement": "growth at 1 µM", "setting": "MCF7", "result": 77, "unit": "%"}, {"measurement": "growth at 1 µM", "setting": "RXF 393", "result": 75, "unit": "%"}, {"measurement": "growth at 1 µM", "setting": "OVCAR-3", "result": 96, "unit": "%"}, {"measurement": "growth at 1 µM", "setting": "SK-MEL-5", "result": 47, "unit": "%"}, {"measurement": "growth at 1 µM", "setting": "LOX IMVI", "result": 74, "unit": "%"}, {"measurement": "inhibition of growth at 10 µM", "setting": "HCT-116", "result": 84.9, "unit": "%"}, {"measurement": "growth at 1 µM", "setting": "SF-539", "result": 88, "unit": "%"}, {"measurement": "growth at 0.1 µM", "setting": "ACHN [1]", "result": 106, "unit": "%"}, {"measurement": "growth at 0.1 µM", "setting": "UACC-257", "result": 101, "unit": "%"}, {"measurement": "growth at 0.1 µM", "setting": "SNB-75", "result": 79, "unit": "%"}, {"measurement": "growth at 100 µM", "setting": "OVCAR-5", "result": 45, "unit": "%"}, {"measurement": "growth at 100 µM", "setting": "SK-MEL-28", "result": 33, "unit": "%"}, {"measurement": "growth at 0.01 µM", "setting": "RPMI-8226", "result": 101, "unit": "%"}, {"measurement": "growth at 0.01 µM", "setting": "HL-60(TB)", "result": 101, "unit": "%"}, {"measurement": "GI50", "setting": "DU-145", "result": 3.9, "unit": "µM"}, {"measurement": "TGI", "setting": "DU-145", "result": "> 1", "unit": "µM"}, {"measurement": "CC50", "setting": "DU-145; [4]", "result": "> 1", "unit": "µM"}, {"measurement": "GI50", "setting": "CAKI-1", "result": 1, "unit": "µM"}, {"measurement": "TGI", "setting": "CAKI-1", "result": "> 1", "unit": "µM"}, {"measurement": "CC50", "setting": "CAKI-1; [4]", "result": "> 1", "unit": "µM"}, {"measurement": "GI50", "setting": "ACHN [2]", "result": 5.59, "unit": "µM"}, {"measurement": "TGI", "setting": "ACHN [2]", "result": "> 1", "unit": "µM"}, {"measurement": "CC50", "setting": "ACHN [2]; [4]", "result": "> 1", "unit": "µM"}, {"measurement": "GI50", "setting": "SK-OV-3", "result": 3.36, "unit": "µM"}, {"measurement": "TGI", "setting": "SK-OV-3", "result": 4.88, "unit": "µM"}, {"measurement": "CC50", "setting": "SK-OV-3; [4]", "result": "> 1", "unit": "µM"}, {"measurement": "growth at 10 µM", "setting": "IGROV-1", "result": 59.7, "unit": "%"}, {"measurement": "GI50", "setting": "OVCAR-4", "result": 2.68, "unit": "µM"}, {"measurement": "CC50", "setting": "OVCAR-4; [4]", "result": "> 1", "unit": "µM"}, {"measurement": "GI50", "setting": "HOP-92", "result": 1.61, "unit": "µM"}, {"measurement": "TGI", "setting": "HOP-92", "result": "> 1", "unit": "µM"}, {"measurement": "CC50", "setting": "HOP-92; [4]", "result": "> 1", "unit": "µM"}, {"measurement": "growth at 0.01 µM", "setting": "ACHN [3]", "result": 111, "unit": "%"}, {"measurement": "growth at 10 µM", "setting": "SK-MEL-2", "result": 62, "unit": "%"}, {"measurement": "growth at 0.01 µM", "setting": "SF-268", "result": 104, "unit": "%"}]}]}
